# A selection: hits, their analogues and other compounds. The true share with any hit is near 12%.
# Dynein cargo inh – blocks dynein driven cargo transport along microtubules | AID 1381 | 3617.4 mouse cells, GR-EGFP nuclear translocation imaging; test concentration mostly 20 µM; stimulated with dexamethasone, 1 µM; stronger effect = lower value | z-score, hits read low | actives 0.47% (n = 220,000);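 active = plate z-score of nuclear minus cytoplasmic receptor signal below a set negative limit, without overly bright fluorescence or cell loss, cut at about -3.5 in these data, passing the limit was not always enough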;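 note: z-score of nuclear minus cytoplasmic ring GR-EGFP intensity difference per well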
#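 Buffer or medium: tet-free medium with charcoal-stripped serum / Also added: dexamethasone agonist, 1.0 µM final, for 30 min / Timing: induction 48 h, compound 1 h, agonist 30 min / Measured by: high-content fluorescence imaging after fixation / Read-out: nuclear-to-cytoplasmic GR-EGFP distribution per well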
# bCat nuc transl – alters nuclear translocation of beta-catenin in HeLa cells | immunofluorescence imaging | nuclear translocation activity, % at 5 µM | actives 0.3% (n = 190,000);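 active = nuclear translocation activity above 50% at 5 µM, with a well cell count of 50 or more; inconclusive = wells under 50 cells across six images, flagged as toxic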;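 note: per-cell ratio of nuclear to cytoplasmic median beta-catenin stain intensity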
#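 Assay system: human HeLa cells, native beta-catenin; doses: 5 µM primary, 0.02–20 µM confirmation; incubation: compound treatment 24 h, 37°C, 5% CO2; technique: fluorescence imaging of beta-catenin antibody stain plus DAPI; measure: % activation, nuclear-to-cytoplasmic median beta-catenin signal ratio per cell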
# MT stabilizer – stabilizes microtubules in HeLa cells. HeLa tubulin immunostaining HCS, 24 h; share of cells brighter than vehicle mean+2SD. AID 2205. % tubulin-high responders, % at 10 µM. actives 0.83% (n = 200,000);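 active = plate Z-score above 3 for both tubulin-high and condensed-nucleus cell shares, with cell loss under 80%, at 10 µM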;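 note: anti alpha tubulin signal scored within the nucleus-defined area of each cell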
# Autophagy mod – autophagy modulation, high-content screen; AID 463193; actives 0.98% (n = 190,000); calls only at 10 µM (by protocol); MEF GFP-LC3 puncta imaging; test concentration mostly 10 µM;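 active = percentage of spot-positive cells more than 3 SD above its plate mean, without a fluorescence outlier flag or 80% toxicity; inconclusive = no clear call, values can overlap the other calls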
# CHOP inh – blocks CHOP induction under ER stress; CHO-K1 CHOP-promoter luciferase, tunicamycin-induced, 15-18 h; inhibition, % at 10 µM; actives 3.8% (n = 220,000); AID 2732;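 active = compounds that reduced the stress-induced luciferase reporter signal by more than about 70% of percent inhibition, limit read from the data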
# L major viab – inhibitors of Leishmania major promastigote growth; Leishmania major promastigotes, resazurin fluorescence viability; inhibition, % at 10 µM; actives 9% (n = 200,000); AID 1063; in the data active = inhibition above about 50%;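 note: promastigotes grown with compound for 44 hours at 28 °C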
# CHOP inh conf – confirmation of CHOP induction inhibitors; shares compounds with CHOP inh; CHO-CHOP promoter luciferase reporter, tunicamycin-induced, luminescence; inhibition, % at 10 µM; actives 45% (n = 2,100); AID 504437;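 active = mean of three repeat readings of reporter signal inhibition above a set limit, cut at about 70% in these data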
# A number is an active result; i = inactive; ? = inconclusive; nt = not tested or not shown; + = active, no number.
SMILES,Dynein cargo inh,bCat nuc transl,MT stabilizer,Autophagy mod,CHOP inh,L major viab,CHOP inh conf
O=C1NC(=O)N(c2ccc(F)cc2)C(=O)/C1=C/c1ccc(N2CCOCC2)cc1,i,i,i,i,i,i,nt
O=C(COC(=O)c1ccc(O)cc1)Nc1ccc(Cl)cc1C(=O)c1ccccc1,i,i,i,i,102,i,i
O=c1[nH]c(O)c(C=Nc2ccccc2[N+](=O)[O-])c(=O)[nH]1,i,i,i,i,i,i,nt
C=CCn1c(O)c(C(CC)=Nc2ccc(N(CC)CC)cc2)c(=O)[nH]c1=O,i,i,i,i,103,i,96
COc1ccc(N2C(=O)/C(=C/c3cccs3)C(=O)NC2=S)cc1,i,i,nt,nt,104,nt,i
O=C(COc1ccccc1)Nc1ccc(Cl)cc1C(=O)c1ccccc1,i,i,i,i,96,i,i
CCCc1nc2ccc(Br)cc2c(=O)n1-c1ccc([N+](=O)[O-])c(C(F)(F)F)c1,i,i,i,i,i,i,nt
Cc1nn(C2CCOC(C)(C)C2)c2c1C(c1ccc(OC(C)C)cc1)SCC(=O)N2 (stereo unspecified),i,i,i,i,i,i,nt
CCOC(=O)c1c(/N=C/c2c(O)n(-c3cccc(C)c3)c(=O)[nH]c2=O)sc2c1CCCC2,i,i,i,i,98,i,88
Cn1c(=O)cc(OCC(=O)N2CCN(C3CCCCC3)CC2)c2ccccc21,i,i,i,nt,i,i,nt
NC(N)=N/N=C/c1cn(-c2ccccc2)nc1-c1cccs1,i,i,i,+,106,101,98
COc1ccc(NC(=S)NC(NC(=O)CF)C(Cl)(Cl)Cl)c([N+](=O)[O-])c1 (stereo unspecified),i,i,i,i,i,i,nt
O=c1[nH]c(O)c(C=Nc2ccccc2Sc2ccccc2)c(=O)[nH]1,i,i,nt,nt,100,nt,i
Cc1nn(Cc2c(Cl)cccc2Cl)c(Cl)c1C(=O)O,i,i,i,i,i,i,nt
CCOc1ccc(N=Cc2c(O)n(C(C)(C)C)c(=O)[nH]c2=O)cc1,i,nt,i,i,99,i,127
O=c1c2ccccc2nc(-c2ccoc2)n1-c1ccccc1,i,nt,i,i,i,i,nt
CCOC(=O)c1sc(N=Nc2c(O)[nH]c(=O)[nH]c2=O)c(C(=O)OCC)c1C,i,nt,i,i,105,59,106
CCOC(=O)c1sc(/N=C/c2c(O)n(-c3ccccc3)c(=O)[nH]c2=O)c(C#N)c1C,i,nt,i,i,i,i,nt
C=Cn1ccnc1P(O)(=S)c1nc(C)c(CCOC(C)=O)s1 (stereo unspecified),i,i,i,i,i,i,nt
CCOC(=O)c1ccc(N=C(C)c2c(O)[nH]c(=O)[nH]c2=O)cc1,i,i,nt,nt,i,nt,nt
CC(=O)OC[C@]12CCC(C)=C[C@H]1O[C@@H]1[C@H](O)[C@@H](OC(C)=O)[C@@]2(C)[C@]12CO2,i,?,nt,nt,104,nt,123
Cc1ccsc1C(=O)C1CCCN(Cc2cnc(N3CCCC3)s2)C1 (stereo unspecified),i,i,i,i,i,i,nt
Cc1ccc(/C=C2\C(=O)NC(=S)N(c3ccc(F)cc3)C2=O)s1,i,i,i,i,103,100,i
NC(Cc1nc2ccccc2[nH]1)c1ccc(Cl)cc1 (stereo unspecified),i,i,nt,nt,i,nt,nt
Nc1cc(Cl)c2nonc2c1[N+](=O)[O-],-4.2,i,i,i,108,98,121

# Screening data from PubChem BioAssay.
